According to article PMC10945512 (RSC Advances, 2024):

What was measured:
MT-4 cells = assay: Cytotoxicity assay; type: cell-based, human; conditions: read-out: CC50, concentration that inhibits the proliferation of MT-4 cells by 50%, MTT, five days, average of at least three independent experiments
Summary of the method: (§1)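 MT-4 cells grown in RPMI-1640 with 10% FBS, 100 units per mL penicillin and streptomycin, at 37 °C in humidified 5% CO2. Cells seeded at 50 000 per well and exposed to test compound (2.5, 5, 10, 20, 40, 80 μM) for five days at 37 °C. MTT (final 0.5 mg mL−1) added for 2 h, then DMSO. A570 read; measured three times; CC50 calculated.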

HIV-1 integrase = HIV-1 integrase (Human immunodeficiency virus type 1 group M subtype B, UniProt P04585); assay: Strand transfer inhibition assay; type: biochemical
Cytotoxicity assay = type: cell-based, human; conditions: human, MT-4 cells
Summary of the method: as §1

Row | Compound | IC50 (HIV-1 integrase) | CC50 (MT-4 cells) | CC50 at 5 days (Cytotoxicity assay)
1 | 5-nitro-3-(((4-(trifluoromethyl)benzyl)oxy)methyl)-1H-indole-2-carboxylic acid [Compound 10a] | – | 65.2 ± 5.22 µM | –
2 | O=C(O)c1cc2ccccc2[nH]1 [Compound 1, indole-2-carboxylic acid] | 32.4 ± 4.51 µM | – | > 80 µM
3 | CCOC(=O)c1[nH]c2ccccc2c1Nc1ccccc1OC [Compound 4a, ethyl 3-((2-methoxyphenyl)amino)-1H-indole-2-carboxylate] | 10.1 ± 0.56 µM | – | > 80 µM
4 | CCOC(=O)c1[nH]c2ccccc2c1Nc1cccc(OC)c1 [Compound 4b, Ethyl 3-((3-methoxyphenyl)amino)-1H-indole-2-carboxylate] | 10.2 ± 0.67 µM | – | > 80 µM
5 | CCOC(=O)c1[nH]c2ccccc2c1Nc1ccc(OC)cc1 [Compound 4c, Ethyl 3-((4-methoxyphenyl)amino)-1H-indole-2-carboxylate] | > 40 µM | – | > 80 µM
6 | CCOC(=O)c1[nH]c2ccccc2c1Nc1ccc(OC)c(F)c1 [Compound 4d, Ethyl 3-((3-fluoro-4-methoxyphenyl)amino)-1H-indole-2-carboxylate] | 15.6 ± 1.03 µM | – | > 80 µM
7 | CCOC(=O)c1[nH]c2ccccc2c1Nc1ccc(F)cc1 [Compound 4e, Ethyl 3-((4-fluorophenyl)amino)-1H-indole-2-carboxylate] | 15.7 ± 1.06 µM | – | > 80 µM
8 | CCOC(=O)c1[nH]c2ccccc2c1Nc1ccccc1Cl [Compound 4f, Ethyl 3-((2-chlorophenyl)amino)-1H-indole-2-carboxylate] | > 40 µM | – | > 80 µM
9 | Cc1nnc(C(=O)NC(C)(C)c2nc(C(=O)NCc3ccc(F)cc3)c(O)c(=O)n2C)o1 [RAL, Raltegravir, reference compound] | – | – | > 80 µM
10 | Isopropyl 3-((4-chlorophenethoxy)methyl)-5-nitro-1H-indole-2-carboxylate [Compound 9b] | – | > 80 µM | –
11 | isopropyl 5-nitro-3-((4-(trifluoromethyl)phenethoxy) methyl)-1H-indole-2-carboxylate [Compound 9a] | – | 54.3 ± 4.79 µM | –

Continued, in another order:

Row | IC50 (HIV-1 integrase) | Compound | CC50 (MT-4 cells) | CC50 at 5 days (Cytotoxicity assay)
12 | 26 ± 1.27 µM | CCOC(=O)c1[nH]c2ccc(NC(=O)c3ccc(F)cc3)cc2c1Br [Compound 13a, ethyl 3-bromo-5-(4-fluorobenzamido)-1H-indole-2-carboxylate] | – | > 80 µM
13 | 11.7 ± 1.08 µM | CCOC(=O)c1[nH]c2ccc(NC(=O)c3cnccn3)cc2c1Br [Compound 13b, Ethyl 3-bromo-5-(pyrazine-2-carboxamido)-1H-indole-2-carboxylat] | – | > 80 µM
14 | > 40 µM | CCOC(=O)c1cc2ccc(Nc3ccc(F)cc3)cc2[nH]1 [Compound 16a, Ethyl 6-((4-fluorophenyl)amino)-1H-indole-2-carboxylate] | – | > 80 µM
15 | > 40 µM | CCOC(=O)c1cc2ccc(Nc3ccc(Br)cc3)cc2[nH]1 [Compound 16b, Ethyl 6-((4-bromophenyl)amino)-1H-indole-2-carboxylate] | – | > 80 µM
16 | > 40 µM | CCOC(=O)c1cc2ccc(Nc3ccc(OC)cc3)cc2[nH]1 [Compound 16c, Ethyl 6-((4-methoxyphenyl)amino)-1H-indole-2-carboxylate] | – | > 80 µM
17 | > 40 µM | CCOC(=O)c1cc2ccc(Nc3cccc(OC)c3)cc2[nH]1 [Compound 16d, Ethyl 6-((3-methoxyphenyl)amino)-1H-indole-2-carboxylate] | – | > 80 µM
18 | > 40 µM | CCOC(=O)c1cc2ccc(Nc3ccccc3OC)cc2[nH]1 [Compound 16e, Ethyl 6-((2-methoxyphenyl)amino)-1H-indole-2-carboxylate] | – | > 80 µM
19 | > 40 µM | CCOC(=O)c1cc2ccc(Nc3ccc(OC)c(F)c3)cc2[nH]1 [Compound 16f, Ethyl 6-((3-fluoro-4-methoxyphenyl)amino)-1H-indole-2-carboxylate] | – | > 80 µM
20 | > 40 µM | CCOC(=O)c1cc2ccc(NCc3cccc(F)c3)cc2[nH]1 [Compound 16g, Ethyl 6-((3-fluorobenzyl)amino)-1H-indole-2-carboxylate] | – | > 80 µM
21 | 8.68 ± 0.77 µM | CCOC(=O)c1cc2ccc(NCc3ccccc3F)cc2[nH]1 [Compound 16h, Ethyl 6-((2-fluorobenzyl)amino)-1H-indole-2-carboxylate] | – | > 80 µM
22 | 14.6 ± 1.12 µM | CCOC(=O)c1cc2ccc(NCc3ccccc3Cl)cc2[nH]1 [Compound 16i, Ethyl 6-((2-chlorobenzyl)amino)-1H-indole-2-carboxylate] | – | > 80 µM
23 | 9.67 ± 0.89 µM | CCOC(=O)c1cc2ccc(NCc3ccc(OC)cc3)cc2[nH]1 [Compound 16j, Ethyl 6-((4-methoxybenzyl)amino)-1H-indole-2-carboxylate] | – | > 80 µM
24 | > 40 µM | CCOC(=O)c1cc2ccc(NCCc3ccc(F)cc3)cc2[nH]1 [Compound 16k, Ethyl 6-((4-fluorophenethyl)amino)-1H-indole-2-carboxylate] | – | > 80 µM
25 | 3.11 ± 0.18 µM | O=C(O)c1cc2ccc(Nc3ccc(F)cc3)cc2[nH]1 [Compound 17a, 6-((4-Fluorophenyl)amino)-1H-indole-2-carboxylic acid] | – | > 80 µM
26 | 6.67 ± 0.51 µM | O=C(O)c1cc2ccc(Nc3ccc(Br)cc3)cc2[nH]1 [Compound 17b, 6-((4-Bromophenyl)amino)-1H-indole-2-carboxylic acid] | – | > 80 µM
27 | 12.3 ± 1.06 µM | COc1ccc(Nc2ccc3cc(C(=O)O)[nH]c3c2)cc1 [Compound 17c, 6-((4-Methoxyphenyl)amino)-1H-indole-2-carboxylic acid] | – | > 80 µM
28 | 7.08 ± 0.63 µM | COc1ccccc1Nc1ccc2cc(C(=O)O)[nH]c2c1 [Compound 17e, 6-((2-Methoxyphenyl)amino)-1H-indole-2-carboxylic acid] | – | > 80 µM
29 | 14.1 ± 0.78 µM | COc1ccc(Nc2ccc3cc(C(=O)O)[nH]c3c2)cc1F [Compound 17f, 6-((3-Fluoro-4-methoxyphenyl)amino)-1H-indole-2-carboxylic acid] | – | > 80 µM
30 | 15.6 ± 1.09 µM | O=C(O)c1cc2ccc(NCc3cccc(F)c3)cc2[nH]1 [Compound 17g, 6-((3-Fluorobenzyl)amino)-1H-indole-2-carboxylic acid] | – | > 80 µM
